Compound activity: PubChem, several laboratories
NR3A LBD binder: binders of NR3A ligand-binding domain, primary screen, biophysical, differential scanning fluorimetry, uHTS. Glutamate receptor ionotropic, NMDA 3A (GRIN3A) ligand-binding domain. NR3A LBD differential scanning fluorimetry, Tm shift; 0% = protein alone, 100% = glycine-bound protein. Tm shift relative to glycine control, % at 25 µM. 340,000 compounds, 2.5% hits;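 active means melting temperature shift of at least 10% of the positive control shift, at one fixed dose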
Rtt109 HAT inh: inhibitors of C. albicans Rtt109/Vps75 HAT, primary screen, biochemical, ThioGlo CoA-SH fluorescence, plate reader | Histone acetyltransferase RTT109 (Candida albicans (strain SC5314 / ATCC MYA-2876)), … | purified Rtt109/Vps75, 4 h | inhibition, % at 34.9 µM | 330,000 compounds, 0.16% hits | AID 540336, 2011;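 active means inhibition of at least 50% in every replicate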
Target sequence (Q5AAJ8 whole entry, looked up): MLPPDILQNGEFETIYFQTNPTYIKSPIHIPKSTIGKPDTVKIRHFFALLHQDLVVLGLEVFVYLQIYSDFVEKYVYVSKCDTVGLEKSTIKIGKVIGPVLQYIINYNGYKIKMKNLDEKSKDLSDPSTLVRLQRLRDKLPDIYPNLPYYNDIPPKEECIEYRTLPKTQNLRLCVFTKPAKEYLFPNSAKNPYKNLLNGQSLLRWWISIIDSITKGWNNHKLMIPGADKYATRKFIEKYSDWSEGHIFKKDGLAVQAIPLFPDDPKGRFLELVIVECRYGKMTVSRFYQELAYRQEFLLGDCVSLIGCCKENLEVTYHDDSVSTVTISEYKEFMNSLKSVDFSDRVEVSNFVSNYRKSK
T cell HTS: modulators of CD8 T cell-vesicle binding, primary screen, mouse 2C CD8+ T cells, flow cytometry; 2C CD8+ T cell-vesicle binding; hits give low values; response (vesicle binding), % at 7 µM; 330,000 compounds, 0.068% hits; AID 2052, 2009;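 active means response, share of CD8 T cells binding vesicles, and their 90th percentile fluorescence all below set limits, cut at about 80% in these data, passing the limit was not always enough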;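 further: values below 100% mean blocked vesicle binding to the CD8+ T cells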
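Material: 2C TCR transgenic mouse naive CD8+ T cells, MACS-purified. Also added: QL9-charged Drosophila Ld/ICAM-1/B7-1 vesicles. Timing: binding 1.5 h at 37 °C. Measured by: high-throughput flow cytometry with anti-B7-1 and anti-CD8 staining. Read-out: percent CD8+ FL2 mean versus row control. Controls: Unloaded micro-vesicles (low), QL9 vesicles with 0.7% DMSO (high).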
GASC-1 inh: inhibitors of GASC-1 histone demethylase, primary screen, biochemical, fluorescence, DELFIA europium; Lysine-specific demethylase 4C (Homo sapiens), Q9H3R0; GST-JMJD2C(1-420) H3K9me3 demethylation; inhibition, % at 2.35 µM; 330,000 compounds, 0.069% hits;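 active means more than half of a compound's replicate wells show inhibition beyond 50%, single wells judged on their own value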;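 further: signal counts dimethyl H3K9 product captured on neutravidin plate; 0% = median of DMSO wells and 100% = 0.3 times that DMSO median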
* marks the source's active call; other numbers are inactive results; i = inactive; ? = inconclusive; . = not tested or not shown. In the library only some 2.8% were active in any assay of this set; here they are far more common.

SMILES | NR3A LBD binder | Rtt109 HAT inh | T cell HTS | GASC-1 inh
COc1ccc(-c2nc3ccc([N+](=O)[O-])cc3[nH]2)cc1 | 28.6* | -15.4 | 228.5 | 1.1
COc1ccccc1CNC(=O)c1ccccc1OCc1ccc(F)cc1 | 22.8* | 4.1 | 412.3 | -1.4
COCCNC(=O)c1cc(-c2ccccc2)n(Cc2cc(C)no2)n1 | -1.2 | -1.3 | 191.6 | -2.5
CN(C)C(CNC(=O)c1ccc2nccnc2c1)c1ccco1 (stereo not given) | 2.0 | -2.9 | 602.4 | -6.5
Cc1ccc(NC(=O)CNC(=O)c2cccs2)cc1S(=O)(=O)Nc1ccc(Cl)cc1 | 11.9* | 5.0 | 169.6 | -2.8
Cn1cc(Cl)c(C(=O)OCC(=O)c2ccccc2)n1 | -2.4 | -17.8 | 116.0 | 35.1
CCN(C(=O)COC(=O)CCS(=O)(=O)c1ccccc1)c1c(N)n(Cc2ccccc2)c(=O)[nH]c1=O | 17.5* | 1.7 | . | .
NC(=O)C1CCN(c2nc(-c3cccs3)cs2)CC1 | -22.7 | 2.0 | i | 25.8
Cc1cccc(N2N=C(C(=O)O)CCC2=O)c1 | -0.3 | 17.8 | 215.7 | 3.0
CCOc1ccc2nc(NC(=O)CSc3cn[nH]n3)sc2c1 | 0.3 | -7.0 | 265.9 | -3.5
CS(=O)(=O)c1ccc(Cl)c(NC(=O)COC(=O)CNC(=O)c2ccc3ccccc3c2)c1 | 1.0 | -6.3 | 63.2 | 5.5
CCc1ccccc1N(CC(=O)Nc1cccnc1)S(=O)(=O)c1ccccc1 | 11.7* | 0.2 | 124.8 | -0.4
Oc1ccc(Nc2nc(-c3ccccc3)nc3ccccc23)cc1 | 41.7* | -4.0 | 192.1 | -6.2
Cc1cc(O)ccc1Nc1nc(-c2cccnc2)cs1 | 0.4 | -4.6 | 90.6 | 7.8
CC1=NN(C(N)=S)C(=O)C1N=Nc1ccc(C)c(Br)c1 (stereo not given) | 12.2* | -7.1 | 207.8 | -6.5
Cc1cc2n(n1)C(c1c[nH]c3ccccc13)Nc1ccccc1-2 (stereo not given) | 31.5* | 29.2 | 724.2 | 0.9
CCCCN(C(=O)c1cc(-c2ccncc2)nc2ccccc12)c1c(N)n(CC(C)C)c(=O)[nH]c1=O | -4.4 | 5.5 | 113.3 | -2.2
O=C(COC(=O)Cc1ccc(S(=O)(=O)N2CCOCC2)s1)Nc1ccc(F)cc1F | -0.3 | -7.5 | 161.5 | -5.0
COc1cc(/C=N/NC(=O)c2cccc(S(=O)(=O)N3CCCC3)c2)ccc1O | 14.8* | 5.3 | 321.3 | -8.0
Cc1cc2c(cc1S(=O)(=O)CCC(=O)Nc1cccc(C(F)(F)F)c1)OCC(=O)N2 | -1.2 | -17.0 | 379.2 | -10.6
N#CCC(=O)N/N=C/c1ccc(N2N=C(c3ccccc3)CC2c2ccccc2)cc1 (stereo not given) | 6.8 | -11.8 | 249.0 | 24.2
c1csc(-c2nc3c4ccccc4c4ccccc4c3[nH]2)c1 | 27.8* | -6.2 | 378.7 | -0.2
CC1CCN(Cc2c(C(=O)N/N=C/c3ccccc3O)nnn2-c2nonc2N)CC1 | 0.4 | -5.1 | 272.7 | ?
NC(N)=N/N=C/c1ccc(OCc2ccccc2)c(OCc2ccccc2)c1 | -0.7 | 78.9* | 177.5 | 9.2
O=C(Nc1ccc(F)cc1)Oc1ccc[nH]c1=O | 11.9* | -4.1 | 161.4 | -15.4
SMILES | NR3A LBD binder | Rtt109 HAT inh | T cell HTS | GASC-1 inh
Cc1ccccc1OCC(=O)OCC(=O)c1ccc(OC(=O)c2ccccc2)cc1 | -0.5 | -10.0 | 215.9 | -21.5
O=C(Nc1ccc(Cl)c(Cl)c1)Oc1ccc(NC(=O)c2ccco2)cc1 | 26.7* | 8.6 | 381.1 | 11.0
COc1ccc(/C=N/Nc2snc(SC)c2C#N)cc1OC | 5.5 | 25.6 | 661.1 | -7.1
COc1ccc(S(=O)(=O)N2CCCCCC2)cc1NC(=O)CN1C(=O)NC(C)(c2ccccc2)C1=O (stereo not given) | -0.7 | 13.4 | 197.5 | -3.0
COC(=O)c1ccc2c(c1)N(C)S(=O)(=O)c1cnc(SCC(=O)C(C)(C)C)nc1-2 | 10.9* | . | 362.3 | -4.4
CCOC(=O)c1sc(NC(=O)CSc2n[nH]c(-c3ccncc3)n2)c(C#N)c1C | -3.7 | -6.3 | 319.5 | 89.5
Clc1cccc(Cl)c1/C=C/c1nc2ccccc2[nH]1 | 3.5 | -1.9 | 198.8 | -7.7
COc1ccc(CCNC(=O)Cc2ccc(NS(=O)(=O)c3ccc(F)cc3)cc2)cc1OC | -1.8 | -13.7 | 206.2 | .
CCOC(=O)/C(C#N)=C/c1ccc(OC(=O)c2ccco2)c(OCC)c1 | 10.3* | -4.2 | 346.6 | -6.6
O=C(N/N=C\C=C\c1ccco1)c1cc(-c2ccc3ccccc3c2)n[nH]1 | 14.9* | -4.5 | 681.5 | 19.8
CC(=O)OC[C@]12CC[C@H]3[C@@](C)(CC[C@H]4C(C)(C)CCC[C@]34C)[C@@H]1C[C@H](C1=CC(=O)O[C@@H]1OC(C)=O)O2 | . | . | 276.1 | 15.2
